{"data": "Results pooled from the literature", "organism": "Candida albicans"}
{"Compound": "Cc1ccc(N=Nc2c(N)nn3c(-c4ccc(Cl)cc4Cl)cc(-c4ccc(OCc5ccccc5)cc4)nc23)cc1", "read-out": "microbial killing", "technique": "broth dilution", "strain": "ATCC10231", "measurement": "MFC", "value": "62.5 µg/mL"}
{"Compound": "C#CCOC(=O)ON=C1C=CC(=C(C#N)c2ccccc2)C=C1", "read-out": "microbial killing", "technique": "broth dilution", "strain": "ATCC10231", "time": "48 h", "measurement": "MFC", "value": "8 µg/mL"}
{"Compound": "CCS(=O)(=O)Oc1ccc(C=NNC(=O)CSc2nc3ccc(Cl)cc3c(=O)n2-c2ccccc2)cc1OC", "read-out": "microbial growth", "technique": "well diffusion", "tested at": "20 µg/mL", "measurement": "inhibition zone", "value": "2 mm"}
{"Compound": "OC(Cn1cncn1)(Cn1cncn1)c1ccc(F)cc1F", "read-out": "microbial growth", "technique": "broth dilution", "strain": "CGMCC2", "time": "48 h", "measurement": "MIC", "value": "4 µM"}
{"Compound": "COc1ccc(N=Nc2c(N)nn3c(-c4ccc(Cl)cc4Cl)cc(-c4ccc(OCc5ccccc5)cc4)nc23)cc1", "read-out": "microbial killing", "technique": "broth dilution", "strain": "ATCC10231", "measurement": "MFC", "value": "250 µg/mL"}
{"Compound": "CC(=O)N1CCN(c2ccc(OCC3COC(Cn4ccnc4)(c4ccc(Cl)cc4Cl)O3)cc2)CC1 (centres unmarked)", "read-out": "microbial growth", "technique": "broth dilution", "strain": "SP3931", "time": "48 h", "measurement": "MIC", "value": "2 µM"}
{"Compound": "CCS(=O)(=O)Oc1ccc(C=NNC(=O)CSc2nc3ccc(Cl)cc3c(=O)n2-c2ccccc2)cc1", "read-out": "microbial growth", "technique": "well diffusion", "tested at": "20 µg/mL", "measurement": "inhibition zone", "value": "3 mm"}
{"Compound": "Cc1ccc(-c2cc(-c3ccc(OCc4ccccc4)cc3)nc3c(N=Nc4ccc(F)cc4)c(N)nn23)cc1", "read-out": "microbial killing", "technique": "broth dilution", "strain": "ATCC10231", "measurement": "MFC", "value": "125 µg/mL"}
{"Compound": "C[C@@H]1[C@H](O)[C@@H](C)/C=C/C=C/C=C/C=C/C=C/C=C/C=C/[C@H](O[C@@H]2O[C@H](C)[C@@H](O)[C@H](N)[C@@H]2O)C[C@@H]2O[C@](O)(C[C@@H](O)C[C@@H](O)[C@H](O)CC[C@@H](O)C[C@@H](O)CC(=O)O[C@H]1C)C[C@H](O)[C@H]2C(=O)O", "read-out": "microbial growth", "technique": "broth dilution", "strain": "SP3876", "time": "48 h", "measurement": "MIC", "value": "< 0.25 µM"}
{"Compound": "Cc1ccc(N=Nc2c(N)nn3c(-c4ccc(C)cc4)cc(-c4ccc(OCc5ccccc5)cc4)nc23)cc1", "read-out": "microbial killing", "technique": "broth dilution", "strain": "ATCC10231", "measurement": "MFC", "value": "125 µg/mL"}
{"Compound": "Nc1ccc(S(=O)(=O)Nc2ncccn2)cc1", "read-out": "microbial growth", "technique": "well diffusion", "tested at": "20 µg/mL", "measurement": "inhibition zone", "value": "3 mm"}
{"Compound": "N#CC(=C1C=CC(=NOC(=O)OCc2ccccc2)C=C1)c1ccccc1", "read-out": "microbial killing", "technique": "broth dilution", "strain": "ATCC10231", "time": "48 h", "measurement": "MFC", "value": "256 µg/mL"}
{"Compound": "Cc1cccc2c(=O)n(-c3ccccc3)c(SCC(=O)NN=Cc3ccc(OS(C)(=O)=O)cc3)nc12", "read-out": "microbial growth", "technique": "well diffusion", "tested at": "20 µg/mL", "measurement": "inhibition zone", "value": "4 mm"}
{"Compound": "C#CCON=C1C=CC(=C(C#N)c2ccccc2)C=C1", "read-out": "microbial killing", "technique": "broth dilution", "strain": "ATCC10231", "time": "48 h", "measurement": "MFC", "value": "32 µg/mL"}
